The text below walks through data of PubChem BioAssay AID1656 (Sanford-Burnham Center for Chemical Genomics, 2009).

The campaign covered roughly 240,000 compounds. About 950 (0.4%) were called active.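 How the source made its calls: active means lipid droplet intensity inhibited by at least 50%, with more than 500 cells counted; inconclusive means wells with under 300 cells, treated as cytotoxic; inactive means the rest.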 For the sample, actives were picked, then their nearest neighbours and some compounds at random.

The assay is described as follows: oleate-induced lipid droplet accumulation in AML12 cells – imaging, high-throughput imaging, BODIPY stain, primary screen (AID 1656).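 On cell count: cells counted across two imaged fields per well.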 Conditions: AML12 mouse hepatocytes, oleate lipid droplets, at 6.5 µM; cell count: measured here: cell count, cytotoxicity flag; inhibition: stronger effect = higher value. The gist of the method: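 material = mouse AML12 hepatocyte cell line, fixed after treatment | also added = 100 µM oleic acid challenge | doses = compound at 6.5 µM only | schedule = overnight exposure | technique = Image-based BODIPY and DAPI two-channel analysis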
Regarding `COc1ccc(C)cc1N(C(=O)Cn1nnc(-c2ccc(C)o2)n1)C(C(=O)NC1CCCC1)c1ccncc1` (stereo unspecified), the cell count is 749 cells and the inhibition (in general, the drop in the measured response relative to a control, in per cent) is -20.1% (inactive).

For `CC(NC(=O)CNC(=O)Cc1cccc2ccccc12)c1ccc(S(N)(=O)=O)cc1` (stereo unspecified), the cell count is 734 cells and the inhibition is 13.3% (inactive).

In the case of `COc1ccc(Cl)cc1NC(=O)CN(C)C(=O)CNC(=O)C12CC3CC(CC(C3)C1)C2`, the cell count was determined as 778 cells and the inhibition is 18.1% (inactive).

For the molecule `CCOc1ccccc1-c1cc(C(=O)N/N=C(\C)c2cccnc2)c2ccccc2n1`, the cell count came to 660 cells and the inhibition is -32% (inactive).

With `Cc1cc(C(C)(C)C)n2nc(C)c(-c3ccccc3)c2n1`, the cell count was determined as 401 cells and the inhibition was 2% (inactive).

For `Cc1ccc(NC(=O)c2cc(-c3ccccc3O)n[nH]2)cc1C`, the cell count turned out to be 660 cells and the inhibition was 31.5% (inactive).

Regarding `CCN1C(=O)/C(=C2/Sc3ccccc3N2CCCS(=O)(=O)O)SC1=S`, the cell count was found to be 691 cells and the inhibition is -5.7% (inactive).

For the molecule `O=C(CSc1nc2nccnc2c(=O)n1Cc1cccs1)Nc1ccccc1F`, the cell count was 782 cells and the inhibition is 2.9% (inactive).

For the molecule `CCCC(=O)Nc1nnc(-c2ccccc2)o1`, the cell count came out at 702 cells and the inhibition is 4.2% (inactive).

As for `COc1cccc(C(=O)N/N=C(\C)c2cccc(NC(=O)c3ccc(F)cc3)c2)c1OC`, the cell count was found to be 678 cells and the inhibition was -6.8% (inactive).

Take `CCOc1ccc(CCNC(=O)CSc2cc(=O)n(C)c3ccc(Cl)cc23)cc1OCC`: the cell count was found to be 659 cells and the inhibition is 93.9% (active).

With `Cc1ccc2sc(N(CCN(C)C)C(=O)/C=C/c3cccs3)nc2c1C`, the cell count turned out to be 660 cells and the inhibition was 4.4% (inactive).

On to `CCCNC(=O)CCc1c(C)nc2c(c(C)nn2-c2ccc(C)cc2)c1C`, for which the cell count was 848 cells and the inhibition was 10.2% (inactive).

For `Cn1c(=O)cc(SCC(=O)N2CCCC2)c2cc(Cl)ccc21`, the cell count is 775 cells and the inhibition was 9% (inactive).

With `Cc1ccc(NC(=O)CN2CCc3ccccc3C2)cc1`, the cell count was 793 cells and the inhibition was 7.1% (inactive).

`CCC(C)[C@H](NC(=O)N1CCn2c1nc1ccccc12)C(=O)NCc1ccc(OC)cc1` (stereo partly specified): the cell count was found to be 712 cells and the inhibition was 28% (inactive).

As for `CC(C)c1ccc(N(C(=O)c2ccco2)C(C(=O)NC2CCCC2)c2cccnc2)cc1` (stereo unspecified), the cell count was found to be 761 cells and the inhibition is -17.7% (inactive).

As to `Cc1ccccc1NC(=O)CSc1ccc2nnc(-c3ccccn3)n2n1`, the cell count worked out at 640 cells and the inhibition is 22.7% (inactive).

`COc1cc2ccccc2cc1C(=O)Nc1ccc(N2CCOCC2)cc1`: the cell count was 835 cells and the inhibition is -4.2% (inactive).

On to `COCCc1nn2c(=O)cc(COC(=O)c3cc(OC)c(OC)c(OC)c3)nc2s1`, for which the cell count is 701 cells and the inhibition is 7.1% (inactive).

Take `COc1cccc(N2CCN(c3ccc4nnc(CCC(=O)N5CCN(C)CC5)n4n3)CC2)c1`: the cell count is 633 cells and the inhibition is -28.1% (inactive).

As to `Cc1ccc(CNC(=O)CCS(=O)(=O)c2ccc3c(c2)CC(C)N3C(=O)C2CC2)o1` (stereo unspecified), the cell count amounted to 715 cells and the inhibition is -2.5% (inactive).

In the case of `CC(C)(C)NC(=O)Cn1cnc2cc([N+](=O)[O-])ccc2c1=O`, the cell count came out at 720 cells and the inhibition is 58.1% (active).

Consider `O=C(CN1CCc2cc3c(cc2C1)OCCCO3)Nc1ccccc1`, for which the cell count was determined as 784 cells and the inhibition is 77.1% (active).

Regarding `Cc1c2cnn(CC(=O)NCc3ccccn3)c(=O)c2c(C)n1Cc1ccc(Cl)cc1`, the cell count was found to be 683 cells and the inhibition was -9.1% (inactive).

In the case of `COCCCNC(=O)CN1C(=O)CSc2ccc(S(=O)(=O)N3CCOCC3)cc21`, the cell count was 798 cells and the inhibition is 59.7% (active).

With `CCN(CC)c1ccc(NC(=O)CCc2nnc3ccc(N4CCCCC4)nn23)c(C)c1`, the cell count turned out to be 801 cells and the inhibition is 3.4% (inactive).

In the case of `Cn1nccc1C(=O)NC1CCCc2c1cnn2-c1ccccc1F` (stereo unspecified), the cell count was 545 cells and the inhibition was -55.5% (inactive).

As for `CN(C)c1ccc(/C=N/Nc2cc(N3CCOCC3)nc(N3CCOCC3)n2)cc1`, the cell count amounted to 716 cells and the inhibition is -2.2% (inactive).

With `CCn1c(=S)sc2c(=O)n(CC(=O)Nc3cccc(Br)c3)c(C)nc21`, the cell count stood at 740 cells and the inhibition is 8.5% (inactive).

Consider `COc1ccc(/C=C(\NC(=O)c2ccc(OCC(C)C)cc2)C(=O)OCc2ccco2)cc1`, for which the cell count was determined as 607 cells and the inhibition is 74.3% (active).

Turning to `CCC(C(=O)NCc1ccc(OC)cc1)n1nc(C)n2c(cc3occc32)c1=O` (stereo unspecified), the cell count is 780 cells and the inhibition is -2.7% (inactive).

Take `CSCCC(NS(=O)(=O)c1ccccc1F)C(=O)N1CC=C(c2ccccc2)CC1` (stereo unspecified): the cell count was determined as 678 cells and the inhibition was -35.6% (inactive).

Take `COc1cc(/C=C/C(=O)N2CCc3ccccc3C2)cc(OC)c1OC`: the cell count was determined as 825 cells and the inhibition is 0% (inactive).

On to `COc1ccc(-c2csc(NC(=O)CCCc3cccs3)n2)cc1`, for which the cell count turned out to be 687 cells and the inhibition is -3.2% (inactive).

On to `CCOC(=O)CC1(NC(=O)c2cc(COc3cncc(Cl)c3)on2)CCCCC1`, for which the cell count amounted to 665 cells and the inhibition is 11.8% (inactive).

Turning to `CC(C)c1nc(SCC(=O)Nc2cccc(C(=O)O)c2)c2c3c(sc2n1)CCCC3`, the cell count stood at 835 cells and the inhibition is -26% (inactive).

With `CC(=O)N1CCN(c2ccccc2NC(=S)NC(=O)c2cc3ccccc3o2)CC1`, the cell count turned out to be 682 cells and the inhibition was 29.4% (inactive).

As to `CC1CCN(CCCNC(=O)CN2C(=O)CSc3ccc(S(=O)(=O)N4CCCCC4)cc32)CC1`, the cell count came to 719 cells and the inhibition is 8% (inactive).

Turning to `CC(NC(=O)c1cccc2ccccc12)c1ccc2c(c1)CCCC2` (stereo unspecified), the cell count is 688 cells and the inhibition was 57.9% (active).

`CNC[C@H](CC1CCCCC1)NC[C@H](NCCC1CCCC1)[C@H](C)O`: the cell count came out at 688 cells and the inhibition was 1.2% (inactive).

For the molecule `Cc1ccc(O)c(/C=N/NC(=O)COc2ccc3c(C)cc(=O)oc3c2)c1`, the cell count worked out at 786 cells and the inhibition was -1.7% (inactive).

On to `CCOc1ccc(CCNC(=O)C(CC)n2nc(C)n3c(cc4sccc43)c2=O)cc1OCC` (stereo unspecified), for which the cell count came to 786 cells and the inhibition was 85.5% (active).

For `CCOc1ccc(-n2c(SCC(=O)OC)nc3sc4c(c3c2=O)CCN(C)C4)cc1`, the cell count was found to be 796 cells and the inhibition was 4.9% (inactive).

Regarding `Cc1ccc2cc(C)c(N3CCN(c4ccc(F)cc4)CC3)nc2c1`, the cell count came to 820 cells and the inhibition is 15% (inactive).

With `Cc1c(C(=O)N(Cc2ccccc2)Cc2cccnc2)cnn1-c1ccc(F)cc1`, the cell count came out at 648 cells and the inhibition is -6% (inactive).

As for `COc1ccc(CCNC(=O)C(=O)NCC2OCCN2S(=O)(=O)c2cccs2)cc1OC` (stereo unspecified), the cell count amounted to 689 cells and the inhibition is -12.1% (inactive).

On to `CCC(CC)NC(=O)/C=C/c1cccc([N+](=O)[O-])c1`, for which the cell count is 628 cells and the inhibition was -7.2% (inactive).

In the case of `CCc1cccc(NC(=O)CCCN2C(=O)C(c3ccccc3)Oc3cccnc32)c1` (stereo unspecified), the cell count was determined as 663 cells and the inhibition is -3.4% (inactive).

As for `CN(CC1CCCO1)S(=O)(=O)c1ccc(C(=O)Nc2ccc([N+](=O)[O-])cc2)cc1` (stereo unspecified), the cell count stood at 854 cells and the inhibition was 0.6% (inactive).

Turning to `Cc1c2cnn(CC(=O)NCCCN3CC(C)CC(C)C3)c(=O)c2c(C)n1Cc1ccc(Cl)cc1` (stereo unspecified), the cell count was 643 cells and the inhibition was -27.4% (inactive).

As to `COc1ccc(NC(=O)CN2C(=O)COc3ccc(S(=O)(=O)N4CCOCC4)cc32)c(OC)c1`, the cell count worked out at 694 cells and the inhibition is -1.6% (inactive).

Consider `OC(c1nnc(-c2ccccc2)o1)c1cccs1` (stereo unspecified), for which the cell count amounted to 773 cells and the inhibition is 16.7% (inactive).

Regarding `Cc1cccc(N2CCN(C(=O)c3cccc(N4C(=O)C5C6C=CC(C6)C5C4=O)c3)CC2)c1C` (stereo unspecified), the cell count was found to be 793 cells and the inhibition is -0.4% (inactive).

On to `COc1cccc(NC(=O)CN(C)C(=O)c2ccccc2CCc2ccccc2)c1`, for which the cell count turned out to be 836 cells and the inhibition is -9.7% (inactive).

As to `CCCCN1C(=O)/C(=C/C=C2/C=Cc3ccccc3N2CC)SC1=S`, the cell count was found to be 734 cells and the inhibition was 56.1% (active).

For `O=C(c1ccccc1)N1CCC(CC2CC(c3ccc(Cl)cc3)=NO2)(C(=O)NCC2CCCCC2)CC1` (stereo unspecified), the cell count was 817 cells and the inhibition is -15.1% (inactive).

Regarding `CCOC(=O)[C@H]1[C@H]2COc3cc(OC)ccc3[C@@H]2N2C(=O)N(c3ccc(Br)cc3)C(=O)[C@@]12C`, the cell count is 831 cells and the inhibition is -8.9% (inactive).

As for `Cc1ccc(/C=C2/SC(=S)N(CCC(=O)NCCCN3CCOCC3)C2=O)cc1`, the cell count was 794 cells and the inhibition is -18.3% (inactive).

As for `Cc1c(C(=O)NCC(c2ccco2)N2CCCC2)oc2ccc(Cl)cc12` (stereo unspecified), the cell count stood at 736 cells and the inhibition is 2.8% (inactive).

On to `COc1ccc(N(Cc2cc3ccc(C)cc3[nH]c2=O)S(=O)(=O)c2ccccc2)cc1`, for which the cell count was 764 cells and the inhibition was -6.7% (inactive).

As for `CCOCCCNc1nc(-c2ccccc2)nc2ccccc12`, the cell count stood at 835 cells and the inhibition was 1.2% (inactive).

As to `CC(=O)c1ccc(N2CCN(C(=O)C3CCN(S(=O)(=O)c4ccc5c(c4)CC(C)N5C(=O)C4CC4)CC3)CC2)cc1` (stereo unspecified), the cell count came to 672 cells and the inhibition was -0.3% (inactive).

With `CC(C)CCn1c(=O)c2c(nc3n2CCCN3Cc2ccccc2)n(C)c1=O`, the cell count stood at 827 cells and the inhibition is -12.4% (inactive).

For the molecule `O=C(c1ccc(OC2CCN(C/C=C/c3ccc(F)cc3)CC2)cc1)N1CCCCC1`, the cell count was 815 cells and the inhibition was 2% (inactive).

As for `CC1CCCN(CCCNC(=O)CN2C(=O)COc3ccc(S(=O)(=O)N4CCOCC4)cc32)C1` (stereo unspecified), the cell count came to 780 cells and the inhibition was -12.4% (inactive).

Consider `COCn1c(C(O)c2ccccc2)cc2ccccc21` (stereo unspecified), for which the cell count worked out at 813 cells and the inhibition is -9.2% (inactive).

On to `CCOc1ccc(CCNC(=O)Nc2ccccc2)cc1OCC`, for which the cell count amounted to 809 cells and the inhibition is 118% (active).

For `O=C(NCC(=O)N1CCN(c2ccccc2O)CC1)c1ccc2ccccc2c1`, the cell count was found to be 679 cells and the inhibition was -1.6% (inactive).

For the molecule `Cc1cccn2c(=O)c(/C=C(\C#N)C(N)=O)c(N3CCCCCC3)nc12`, the cell count came to 788 cells and the inhibition is 1.2% (inactive).

Take `Cc1c(C(=O)NCc2ccccc2)cnn1-c1ccccc1`: the cell count came to 684 cells and the inhibition is 56.3% (active).

With `COc1ccc(C(=O)Nc2ccccc2C(=O)NCc2ccco2)cc1`, the cell count amounted to 738 cells and the inhibition is -20.2% (inactive).

Regarding `O=C(Nc1ccccc1C(=O)Nc1ccncc1)c1ccc([N+](=O)[O-])cc1`, the cell count was found to be 805 cells and the inhibition was 10.9% (inactive).

As to `COc1ccc(CN(CC(=O)NC2CCCC2)C(=O)CCC(=O)Nc2cc(C)on2)cc1`, the cell count was 702 cells and the inhibition was -31.7% (inactive).

For the molecule `COc1cc(/C=N/NC(=O)c2cccnc2)ccc1OC(=O)c1cccc(Br)c1`, the cell count amounted to 669 cells and the inhibition was -11.9% (inactive).

As for `CCSc1nsc(NC(=O)Nc2ccccc2OC)n1`, the cell count worked out at 808 cells and the inhibition is -10.6% (inactive).

For the molecule `CCOC(=O)C1(Cc2ccccc2C)CCCN(C(=O)CCc2c(C)noc2C)C1` (stereo unspecified), the cell count is 656 cells and the inhibition was -27.4% (inactive).

Turning to `CCN(C(=O)COc1ccc(C(=O)c2ccccc2)cc1)c1ccccc1`, the cell count is 592 cells and the inhibition is -18.3% (inactive).
